# Test results reported in ChEMBL document CHEMBL4732074, “Design and synthesis of novel fluorescently labeled analogs of vemurafenib targeting MKK4” (Eur J Med Chem, 2021).
# Target: T1, Dual specificity mitogen-activated protein kinase kinase 4 (Homo sapiens) (UniProt P45985)
# T1 sequence (whole entry): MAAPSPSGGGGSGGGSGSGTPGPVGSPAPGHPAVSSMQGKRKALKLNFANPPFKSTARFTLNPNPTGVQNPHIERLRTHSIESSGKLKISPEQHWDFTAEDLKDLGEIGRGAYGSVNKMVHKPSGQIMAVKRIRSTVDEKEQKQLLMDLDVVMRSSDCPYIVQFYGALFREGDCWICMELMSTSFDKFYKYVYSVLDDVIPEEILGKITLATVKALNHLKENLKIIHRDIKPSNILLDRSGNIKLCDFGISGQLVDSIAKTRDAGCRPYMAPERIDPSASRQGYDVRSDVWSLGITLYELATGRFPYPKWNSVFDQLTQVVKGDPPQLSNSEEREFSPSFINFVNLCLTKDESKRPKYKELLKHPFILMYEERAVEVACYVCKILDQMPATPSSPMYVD
# Assay: Inhibition of wild-type human partial length MKK4 (S84 to D399 residues) expressed in mammalian expression system assessed as residual activity at 10 nM by KINOMEscan method relative to control
# In short: (§1)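 KINOMEscan competition binding against an immobilised ligand, run at the lower compound concentrations named in each line. Binding is reported as percentage of control (POC), with low POC indicating high affinity.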
row,Activity,SMILES
1,18%,CCCS(=O)(=O)Nc1ccc(F)c(C(=O)c2ccc3[nH]c4ncc(-c5ccc(C(=O)NCCCCNC(=O)c6ccc(-c7c8ccc(=[N+](C)C)cc-8oc8cc(N(C)C)ccc78)c(C(=O)[O-])c6)nc5)cc4c3c2)c1F

# Target: T1, Dual specificity mitogen-activated protein kinase kinase 4 (Homo sapiens)
# Assay: Inhibition of wild-type human partial length MKK4 (S84 to D399 residues) expressed in mammalian expression system assessed as residual activity at 100 nM by KINOMEscan method relative to control
# In short: (§2)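 DiscoverX KINOMEscan binding assay: the compound at 100 nM competes with an immobilised ligand for kinase binding. Read-out is POC (percentage of control), where lower values mean stronger binding.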
row,Activity,SMILES
1,13%,CN(C)c1ccc2c(-c3ccc(C(=O)NCCCCC(=O)Nc4ccc(-c5cnc6[nH]cc(C(=O)c7c(F)ccc(NS(=O)(=O)Cc8ccccc8)c7F)c6c5)cn4)cc3C(=O)[O-])c3ccc(=[N+](C)C)cc-3oc2c1
2,57%,CCCS(=O)(=O)Nc1ccc(F)c(C(=O)c2c[nH]c3ncc(-c4ccc(NC(=O)CCCCNC(=O)c5ccc(-c6c7ccc(=[N+](C)C)cc-7oc7cc(N(C)C)ccc67)c(C(=O)[O-])c5)nc4)cc23)c1F
3,4.3%,CCCS(=O)(=O)Nc1ccc(F)c(C(=O)c2ccc3[nH]c4ncc(-c5ccc(C(=O)NCCCCNC(=O)c6ccc(-c7c8ccc(=[N+](C)C)cc-8oc8cc(N(C)C)ccc78)c(C(=O)[O-])c6)cc5)cc4c3c2)c1F
4,4.8%,CCCS(=O)(=O)Nc1ccc(F)c(C(=O)c2ccc3[nH]c4ncc(-c5ccc(C(=O)NCCCCCCNC(=O)c6ccc(-c7c8ccc(=[N+](C)C)cc-8oc8cc(N(C)C)ccc78)c(C(=O)[O-])c6)nc5)cc4c3c2)c1F
5,6.6%,CCCS(=O)(=O)Nc1ccc(F)c(C(=O)c2ccc3[nH]c4ncc(-c5ccc(C(=O)NCCCCCCNC(=O)c6ccc(-c7c8ccc(=[N+](C)C)cc-8oc8cc(N(C)C)ccc78)c(C(=O)[O-])c6)cc5)cc4c3c2)c1F
6,1.3%,CCCS(=O)(=O)Nc1ccc(F)c(C(=O)c2ccc3[nH]c4ncc(-c5ccc(C(=O)NCCCCNC(=O)c6ccc(-c7c8ccc(=[N+](C)C)cc-8oc8cc(N(C)C)ccc78)c(C(=O)[O-])c6)nc5)cc4c3c2)c1F
7,9.3%,CCCS(=O)(=O)Nc1ccc(F)c(C(=O)c2ccc3[nH]c4ncc(-c5cnc(C(=O)NCCCCNC(=O)c6ccc(-c7c8ccc(=[N+](C)C)cc-8oc8cc(N(C)C)ccc78)c(C(=O)[O-])c6)nc5)cc4c3c2)c1F
8,19%,CCCS(=O)(=O)Nc1ccc(F)c(C(=O)c2ccc3[nH]c4ncc(-c5ccc(C(=O)NCCNC(=O)c6ccc(-c7c8ccc(=[N+](C)C)cc-8oc8cc(N(C)C)ccc78)c(C(=O)[O-])c6)cc5)cc4c3c2)c1F
9,13%,CCCS(=O)(=O)Nc1ccc(F)c(C(=O)c2ccc3[nH]c4ncc(-c5ccc(C(=O)NCCCNC(=O)c6ccc(-c7c8ccc(=[N+](C)C)cc-8oc8cc(N(C)C)ccc78)c(C(=O)[O-])c6)cc5)cc4c3c2)c1F
10,4.5%,CCCS(=O)(=O)Nc1ccc(F)c(C(=O)c2ccc3[nH]c4ncc(-c5ccc(C(=O)NCCCNC(=O)c6ccc(-c7c8ccc(=[N+](C)C)cc-8oc8cc(N(C)C)ccc78)c(C(=O)[O-])c6)nc5)cc4c3c2)c1F
11,6.6%,CN(C)c1ccc2c(-c3ccc(C(=O)NCC(=O)Nc4ccc(-c5cnc6[nH]cc(C(=O)c7c(F)ccc(NS(=O)(=O)Cc8ccccc8)c7F)c6c5)cn4)cc3C(=O)[O-])c3ccc(=[N+](C)C)cc-3oc2c1
12,14%,CCCS(=O)(=O)Nc1ccc(F)c(C(=O)c2c[nH]c3ncccc23)c1F
13,13%,CCCS(=O)(=O)Nc1ccc(F)c(C(=O)c2ccc3[nH]c4ncc(-c5ccc(NC(=O)CNC(=O)c6ccc(-c7c8ccc(=[N+](C)C)cc-8oc8cc(N(C)C)ccc78)c(C(=O)[O-])c6)cc5)cc4c3c2)c1F
14,8.4%,CCCS(=O)(=O)Nc1ccc(F)c(C(=O)c2c[nH]c3ncc(-c4ccc(NC(=O)CNC(=O)c5ccc(-c6c7ccc(=[N+](C)C)cc-7oc7cc(N(C)C)ccc67)c(C(=O)[O-])c5)nc4)cc23)c1F
15,11%,CCCS(=O)(=O)Nc1ccc(F)c(C(=O)c2c[nH]c3ncc(-c4ccc(NC(=O)CNC(=O)c5ccc(-c6c7ccc(=[N+](C)C)cc-7oc7cc(N(C)C)ccc67)c(C(=O)[O-])c5)cc4)cc23)c1F
16,9.2%,CCCS(=O)(=O)Nc1ccc(F)c(C(=O)c2c[nH]c3ncc(-c4ccc(NC(=O)CNC(=O)OC(C)(C)C)cc4)cc23)c1F
17,32%,CCCS(=O)(=O)Nc1ccc(F)c(C(=O)c2ccc3[nH]c4ncc(-c5ccc(C(=O)NCCCCCNC(=O)c6ccc(-c7c8ccc(=[N+](C)C)cc-8oc8cc(N(C)C)ccc78)c(C(=O)[O-])c6)cc5)cc4c3c2)c1F

# Target: Serine/threonine-protein kinase B-raf (Homo sapiens) (UniProt P15056)
# Assay: Inhibition of BRAF (unknown origin) assessed as assessed as residual activity relative to control
# In short: as §2
# Chain of Serine/threonine-protein kinase B-raf (Homo sapiens) (P15056 whole entry): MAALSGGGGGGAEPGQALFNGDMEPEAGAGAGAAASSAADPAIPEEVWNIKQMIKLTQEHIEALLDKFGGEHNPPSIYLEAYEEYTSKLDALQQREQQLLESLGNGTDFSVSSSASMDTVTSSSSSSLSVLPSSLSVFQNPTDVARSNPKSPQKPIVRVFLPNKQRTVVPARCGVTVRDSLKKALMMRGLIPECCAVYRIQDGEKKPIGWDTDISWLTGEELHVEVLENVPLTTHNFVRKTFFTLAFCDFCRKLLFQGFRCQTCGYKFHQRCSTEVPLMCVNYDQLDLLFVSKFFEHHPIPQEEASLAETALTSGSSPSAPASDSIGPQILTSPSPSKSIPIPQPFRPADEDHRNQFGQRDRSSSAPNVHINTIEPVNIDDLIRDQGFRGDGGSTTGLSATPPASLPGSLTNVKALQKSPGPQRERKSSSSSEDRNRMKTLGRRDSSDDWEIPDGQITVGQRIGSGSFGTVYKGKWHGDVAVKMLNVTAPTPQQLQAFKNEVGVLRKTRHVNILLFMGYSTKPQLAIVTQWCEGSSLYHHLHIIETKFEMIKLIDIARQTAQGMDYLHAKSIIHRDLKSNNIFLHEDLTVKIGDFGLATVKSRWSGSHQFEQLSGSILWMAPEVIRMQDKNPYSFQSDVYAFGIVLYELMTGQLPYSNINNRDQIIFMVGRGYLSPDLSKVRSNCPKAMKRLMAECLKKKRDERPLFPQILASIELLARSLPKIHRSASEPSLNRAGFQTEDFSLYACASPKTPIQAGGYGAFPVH
row,Activity,SMILES
1,92%,CCCS(=O)(=O)Nc1ccc(F)c(C(=O)c2ccc3[nH]c4ncc(-c5ccc(C(=O)NCCCCNC(=O)c6ccc(-c7c8ccc(=[N+](C)C)cc-8oc8cc(N(C)C)ccc78)c(C(=O)[O-])c6)nc5)cc4c3c2)c1F

# Target: T1, Dual specificity mitogen-activated protein kinase kinase 4 (Homo sapiens)
# Assay: Inhibition of wild-type human partial length MKK4 (S84 to D399 residues) expressed in mammalian expression system assessed as residual activity at 30 nM by KINOMEscan method relative to control
# In short: as §1
row,Activity,SMILES
1,4.1%,CCCS(=O)(=O)Nc1ccc(F)c(C(=O)c2ccc3[nH]c4ncc(-c5ccc(C(=O)NCCCCNC(=O)c6ccc(-c7c8ccc(=[N+](C)C)cc-8oc8cc(N(C)C)ccc78)c(C(=O)[O-])c6)nc5)cc4c3c2)c1F
